{
  "source": "paper PMC5800744",
  "about": "(ACS chemical neuroscience, 2015)",
  "key": {"MMP-9": {"test_system": "MMP-9", "details": "cited from earlier work"}, "[1]": {"assay": "Water solubility determination", "format": "physicochemical", "details": "saturated solution in water", "method_in_brief": "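A saturated solution of test compound in water was centrifuged. The supernatant was quantified by UPLC with UV detection at 245 nm against calibration curves from known concentrations. The relative value compares the solubilities of the two compounds measured this way.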"}, "HepG2 cells": {"test_system": "HepG2 cells", "assay": "XTT cytotoxicity assay", "format": "cell-based", "method_in_brief": "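XTT viability in HepG2 cells, run in triplicate, with IC50 obtained by curve fitting.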"}, "[2]": {"test_system": "red blood cells (horse whole blood)", "assay": "Hemolysis of red blood cells", "format": "cell-based", "details": "up to concentrations of 160 μM; 37 °C, 1 h", "method_in_brief": "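Horse whole-blood RBCs were pelleted at 7 000g and washed three times in 0.1 M PBS. Test compound, from DMSO stock, was incubated with RBCs in PBS at final 5–160 μM for 1 h at 37 °C, in duplicate. Controls were Triton X-100 (positive) and DMSO/PBS (negative). Samples were spun at 13 000g, supernatant absorbance was read at 541 nm, and IC50 was calculated from the plotted data.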"}, "[3]": {"assay": "PK and brain distribution after single iv dose", "format": "in vivo, mice (male C57Bl/6J)", "details": "male mice"}, "[4]": {"test_system": "cortical lesion after controlled cortical impact", "details": "TBI mice; routes of administration and dose regimens different; cited from earlier work"}, "[5]": {"details": "2 after single iv dose of 2 (6.3 mg/kg), plasma"}, "[6]": {"details": "2 in brain after single iv dose of 2 (6.3 mg/kg)"}, "[7]": {"details": "2 in brain after single iv dose of 3 (7.8 mg/kg)"}, "[8]": {"details": "2 in plasma after single iv dose of 2 (6.3 mg/kg)"}, "[9]": {"details": "2 in plasma after single iv dose of 3 (7.8 mg/kg)"}},
  "data": [
    {"compound": "TIMP-1: tissue inhibitor of matrix metalloproteinase-1", "values": [
      {"measurement": "residence time", "setting": "MMP-9; time the inhibitor remains complexed with the target", "value": 7.9, "unit": "min"}
    ]},
    {"compound": "O=S(=O)(CC1CS1)c1ccc(Oc2ccc(O)cc2)cc1", "note": "(centres unmarked) [Compound 2, p-hydroxy SB-3CT]", "values": [
      {"measurement": "aqueous solubility", "setting": "[1]", "value": 22.2, "unit": "µg/mL"},
      {"measurement": "Ki", "setting": "MMP-9; MMP-9", "value": "0.16 ± 0.08", "unit": "µM"},
      {"measurement": "IC50", "setting": "HepG2 cells", "value": "114 ± 1", "unit": "µM"},
      {"measurement": "hemolysis of red blood cells", "setting": "[2]", "value": "not observed"},
      {"measurement": "brainAUC/plasmaAUC", "setting": "[3]; 2 after single iv dose of 2 (6.3 mg/kg)", "value": 1.2},
      {"measurement": "CL", "setting": "[3]; [5]", "value": 105, "unit": "mL/min/kg"},
      {"measurement": "Vd", "setting": "[3]; [5]", "value": 0.850, "unit": "L/kg"},
      {"measurement": "brainAUC/plasmaAUC", "setting": "[3]; 2 after single iv dose of 3 (7.8 mg/kg)", "value": 0.53},
      {"measurement": "AUC0-last", "setting": "[3]; [6]", "value": 232, "unit": "pmol·min/mg"},
      {"measurement": "AUC0-∞", "setting": "[3]; [6]", "value": 235, "unit": "pmol·min/mg"},
      {"measurement": "t1/2α", "setting": "[3]; [6]", "value": 3.0, "unit": "min"},
      {"measurement": "t1/2β", "setting": "[3]; [6]", "value": 49, "unit": "min"},
      {"measurement": "AUC0-last", "setting": "[3]; [7]", "value": 26, "unit": "pmol·min/mg"},
      {"measurement": "AUC0-∞", "setting": "[3]; [7]", "value": 27, "unit": "pmol·min/mg"},
      {"measurement": "t1/2α", "setting": "[3]; [7]", "value": 3.1, "unit": "min"},
      {"measurement": "t1/2β", "setting": "[3]; [7]", "value": 8.3, "unit": "min"},
      {"measurement": "AUC0-last", "setting": "[3]; [8]", "value": 189, "unit": "µM·min"},
      {"measurement": "AUC0-∞", "setting": "[3]; [8]", "value": 195, "unit": "µM·min"},
      {"measurement": "t1/2α", "setting": "[3]; [8]", "value": 3.4, "unit": "min"},
      {"measurement": "t1/2β", "setting": "[3]; [8]", "value": 45, "unit": "min"},
      {"measurement": "AUC0-last", "setting": "[3]; [9]", "value": 49, "unit": "µM·min"},
      {"measurement": "AUC0-∞", "setting": "[3]; [9]", "value": 49, "unit": "µM·min"},
      {"measurement": "t1/2α", "setting": "[3]; [9]", "value": 3.0, "unit": "min"},
      {"measurement": "t1/2β", "setting": "[3]; [9]", "value": 6.5, "unit": "min"}
    ]},
    {"compound": "O=S(=O)(CC1CS1)c1ccc(Oc2ccccc2)cc1", "note": "(centres unmarked) [SB-3CT]", "values": [
      {"measurement": "reduction in brain damage", "setting": "[4]", "value": 14, "unit": "%"}
    ]}
  ]
}
